Screening results: PubChem BioAssay, several laboratories
PostGolgi ctrl: growth inhibition of yeast control strain, primary screen, counter-screen for post-Golgi transport modulator project; efflux-deficient yeast background strain, growth absorbance A615, 16 h; inhibition, % at 10 µM; actives 5% (n = 98,000); AID 738, 2007
PLK1 PBD inh: Plk1 polo box domain binding inhibitors, primary screen, biochemical, fluorescence polarization | Serine/threonine-protein kinase PLK1 (Homo sapiens), P53350 | Plk1 PBD phosphopeptide binding | inhibition, %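 (tested at about 20 µM)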 | actives 0.13% (n = 97,000) | AID 693, 2007; in the data active = inhibition above about 34%, passing the limit was not always enough
Target sequence (P53350 whole entry, looked up, the tested form may be a part): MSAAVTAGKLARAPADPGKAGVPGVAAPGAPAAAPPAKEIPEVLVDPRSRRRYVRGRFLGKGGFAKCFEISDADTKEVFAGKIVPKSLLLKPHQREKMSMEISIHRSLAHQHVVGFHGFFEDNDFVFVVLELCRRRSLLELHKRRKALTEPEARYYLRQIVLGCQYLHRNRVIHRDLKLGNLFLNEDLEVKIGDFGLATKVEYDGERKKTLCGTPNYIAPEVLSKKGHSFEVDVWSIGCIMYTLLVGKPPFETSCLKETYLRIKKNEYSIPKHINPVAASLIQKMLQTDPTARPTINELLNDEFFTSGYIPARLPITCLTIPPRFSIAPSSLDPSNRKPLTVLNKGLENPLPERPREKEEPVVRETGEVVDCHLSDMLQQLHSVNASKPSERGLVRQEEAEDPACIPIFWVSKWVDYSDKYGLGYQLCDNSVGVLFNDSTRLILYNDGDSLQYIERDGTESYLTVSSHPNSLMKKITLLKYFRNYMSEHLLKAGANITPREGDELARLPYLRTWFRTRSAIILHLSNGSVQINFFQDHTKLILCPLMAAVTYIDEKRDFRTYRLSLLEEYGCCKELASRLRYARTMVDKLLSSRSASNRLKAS
PostGolgi yeast: phenotypic screen on post-Golgi transport, primary screen. inhibition, % at 10 µM. actives 0.9% (n = 98,000). post-Golgi transport phenotypic cell assay;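 note: yeast cells grown in 1536-well plates; yeast grown about 18 h at 30C before absorbance read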
HIV Rev-RRE inh: HIV-1 Rev-RRE binding inhibitors, primary screen, biochemical, FRET, protein-RNA interaction | inhibition, % at 8 µM | P05866 | actives 0.79% (n = 97,000) | Rev peptide-RRE RNA binding | AID 704, 2007;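 active = inhibition above the screen-wide mean plus 3 SD, cut at about 35% in these data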
Target sequence (P05866 whole entry, looked up): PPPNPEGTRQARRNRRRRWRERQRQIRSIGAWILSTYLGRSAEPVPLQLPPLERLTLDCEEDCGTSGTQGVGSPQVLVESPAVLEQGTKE
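Probe or stimulus: fluorescein-Rev peptide as binding partner; assay system: Cy5-tagged RRE RNA duplex with fluorescein-tagged Rev peptide; timing: 5 min compound–RNA preincubation, then 15 min with peptide, 25 °C; medium: HEPES pH 7.5 buffer with KCl, MgCl2, NaCl and EDTA; signal: fluorescein-to-Cy5 FRET, 480 nm excitation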
EphB4 antag: EphB4-ephrin-B2 interaction antagonists, primary screen, biochemical, TNYL-RAW peptide probe, fluorescence polarization. actives 0.15% (n = 97,000). EphB4 LBD / TNYL-RAW-Alexa532 peptide. inhibition, % at 7 µM;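 active = inhibition above the screen-wide mean inhibition plus 3 SD, cut at about 15% in these data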
PLK1 inh: human PLK1 kinase inhibitors, primary screen, biochemical, TR-FRET. actives 0.53% (n = 97,000). inhibition, % at 10 µM. AID 619, 2007. recombinant PLK1 kinase, TR-FRET peptide phosphorylation;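 active = inhibition of 50% or more in the single-concentration screen; inactive = inhibition below 50%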
Each line names hits and unclear results; the compound was inactive in the other large screens; [ ] = another dose, or the depositor's remark. Hits are enriched below; roughly 6.4% of the tested compounds scored in any of these assays. Cut-off read from the data, not from the text of the source, unless noted: active = inhibition above about 30%; inactive = the rest.

Cc1cc2ccccc2c(=O)n1CC(=O)NCC(=O)N(C)C1CCCCC1	none
COC(=O)CN1C(c2ccccc2)=Nc2ccc(Cl)cc2C1c1ccccc1 (centres undefined)	PostGolgi ctrl 30.5
Cc1onc(-c2c(Cl)cccc2Cl)c1C(=O)N1CCc2ccccc2C1	none
N#CC1(C#N)CC(C=O)=C(N)C1(C#N)CC(=O)c1ccc(F)cc1 (centres undefined)	HIV Rev-RRE inh 84[fluorescence artefact?]
CCN(CC)c1ccc(/C=c2/sc3nnc(-c4ccccc4C)n3c2=O)cc1	HIV Rev-RRE inh 118[fluorescence artefact?]
O=[N+]([O-])c1ccc(N2CCN(S(=O)(=O)c3ccc(Cl)cc3)CC2)cc1NCc1cccnc1	PostGolgi yeast 70.9
COCc1cc(C)nc(N2CCNCC2)c1C#N	none
CCC1SC2=NC(C)=C(C(=O)OC)C(c3ccc(C)cc3)N2C1=O (centres undefined)	PostGolgi ctrl 42
Cc1ccc(S(=O)(=O)C2(C(=O)Nc3cccnc3)CC2)cc1	none
Nc1c(C(=O)OCC2CCCO2)c2nc3ccccc3nc2n1-c1ccc2c(c1)OCCO2 (centres undefined)	PostGolgi yeast 43
O=C(c1ccc(F)cc1)N1CCN(c2cc(N3CCCCC3)c(F)cc2[N+](=O)[O-])CC1	none
CC(Oc1ccc(Cl)cc1Cl)c1nc(-c2ccc(NC(=O)c3ccco3)cc2)no1 (centres undefined)	none
CCOCCCn1c(=S)[nH]c2ncccc2c1=O	PostGolgi ctrl 33
N#CCN1CCN(CC(=O)Nc2cccc3ccccc23)CC1	none
O=C(NCc1ccco1)c1ccc(Cn2c(=O)c3sccc3n(Cc3cccc(F)c3)c2=O)cc1	PostGolgi ctrl 38.3
COc1ccccc1NC(=O)COc1cc(C)nc(C(C)C)n1	PostGolgi ctrl 37.5
C=CCN1C(=O)CSC1=Nc1cccc(O)c1	none
O=C(c1ccc(C#CC2(O)CCCCC2)cc1)N1CCN(C(c2ccccc2)c2ccccc2)CC1	none
O=C(COC(=O)COc1ccc(Nc2ccccc2)cc1)NCc1ccco1	none
CCN(C(=O)c1coc(=O)c2ccccc12)c1cc(OC)ccc1OC	PostGolgi ctrl 37.6
Cc1cccc(Nc2nc(N3CCCC3)nc(N3CCCC3)n2)c1	PostGolgi ctrl 38
COc1ccc2c(=O)c3c(=O)n(Cc4ccco4)c(-c4cc(OC)c(OC)c(OC)c4)nc3oc2c1	none (no result: PostGolgi ctrl, PostGolgi yeast)
COc1cccc2c1nc(C)c1cc(C)oc12	PostGolgi ctrl 31.1
N#Cc1ccc(NC(=O)Nc2ccc(Cl)cc2)cc1	PostGolgi ctrl 74 (no result: PLK1 PBD inh, HIV Rev-RRE inh, EphB4 antag, PLK1 inh)
COc1ccccc1NC(=O)CN1CCC(C(=O)c2ccc(F)cc2)CC1	PostGolgi ctrl 32
CCN1C(=O)C2C(C1=O)N1C(c3cccs3)C3C(=O)N(CC)C(=O)C3N1C2c1cccs1 (centres undefined)	none
COc1ccnc(Oc2ccc(F)cc2)c1C(=O)N/C=N/OCc1ccc(F)cc1Cl	PostGolgi ctrl 38.1
O=C(NC1CCCC1)c1ccc(CNc2c(N3CCOCC3)c(=O)c2=O)cc1	none
OC(COc1ccc2ccccc2c1)CN1CCN(c2ccc(F)cc2)CC1 (centres undefined)	none (no result: PLK1 PBD inh, HIV Rev-RRE inh, EphB4 antag, PLK1 inh)
CCc1c(O)cc2n(c1=O)-c1ccc(Cl)cc1C2(C)C	none (no result: PostGolgi ctrl, PostGolgi yeast)
CC(=O)c1ccccc1Oc1nc(CN2CCOCC2)nc2scc(-c3cccs3)c12	PostGolgi ctrl 42.4 (no result: PLK1 PBD inh, HIV Rev-RRE inh, EphB4 antag, PLK1 inh)
Cc1ccc(S(=O)(=O)Nc2cccc(-c3cn4ccsc4n3)c2)cc1	PostGolgi ctrl 45.6
CCCOc1ccc(NC(=O)CC2C(=O)N(C)C(=S)N2Cc2cccs2)cc1 (centres undefined)	none (no result: PostGolgi ctrl, PostGolgi yeast)
CCOC(=O)c1c(C)nc2cc(C)ccn12	none (no result: PLK1 PBD inh, HIV Rev-RRE inh, EphB4 antag, PLK1 inh)
CCOc1cccc(-c2nnc3n2N=C(c2cc(OC)ccc2OC)CS3)c1	PostGolgi ctrl 58.3 (no result: PLK1 PBD inh, HIV Rev-RRE inh, EphB4 antag, PLK1 inh)
O=C(N1CCN(Cc2ccccc2)CC1)C12CC3CC(CC(C3)C1)C2	none
C=CCn1c(N)c(C(=O)NCC2CCCO2)sc1=S (centres undefined)	PostGolgi ctrl 32
CN1CCc2nc(SCC(=O)Nc3ccc(Cl)cc3)c(C#N)cc2C1	PLK1 inh 53.2
CC(=O)NC1(C(F)(F)F)C(=O)Nc2c1c(=O)n(C)c(=O)n2C (centres undefined)	none
Cc1cccc(Nc2nc(NCc3ccco3)nc(N3CCOCC3)n2)c1	none
COc1ccc(-c2nn3c(-c4ccccc4)nnc3s2)cc1	none
CSc1nc(C)cc(SCCO)n1	none
CCOC(=O)c1ccc(Nc2ncnc3nc[nH]c23)cc1	PLK1 inh 67.9
C=CCOC(=O)C1=C(C)NC(SCC)=C(C#N)C1c1ccc(Cl)cc1 (centres undefined)	PostGolgi ctrl 55
COC(=O)c1ccc(N=C2S/C(=C\c3cc(C)n(-c4cccnc4)c3C)C(=O)N2C)cc1	PostGolgi ctrl 32
COc1cccc(-c2nnc3n2N=C(c2cc(OC)ccc2OC)CS3)c1	PostGolgi ctrl 36.8
O=C(NCc1cccnc1)C1c2ccccc2C(=O)N1C1CCCCCC1 (centres undefined)	none
C=CCNC(=O)C(=O)NN=C1CCN(C)CC1	none
CCOC(=O)c1c(C)n(O)c2ccc(Cl)cc2c1=O	none (no result: PLK1 PBD inh, HIV Rev-RRE inh, EphB4 antag, PLK1 inh)
CCC(=O)Nc1cccc(-c2cn3ccsc3n2)c1	none
CC(C)(C)c1ccc(-c2conc2N)cc1	none
CC(C)NC(=O)c1cc(-c2ccc(Br)cc2)on1	none
O=C(Nc1nnc(C2CC2)s1)c1cc(-c2ccccc2)nn1-c1ccccc1	PostGolgi yeast 39.4 (no result: PLK1 PBD inh, HIV Rev-RRE inh, EphB4 antag, PLK1 inh)
CC(C)(C)c1ccc(C(=O)OCCNC(=O)c2c(Cl)nc3ccccn23)cc1	PostGolgi ctrl 37
Cc1cc(C)nc(N2CCCC(C(=O)NCc3cccs3)C2)n1 (centres undefined)	none
Oc1ccc(Cl)cc1-c1cc(-c2ccccc2)n[nH]1	PostGolgi ctrl 64.6
OC(COc1ccc(Cl)cc1)CN1CCCCC1 (centres undefined)	none
CCN(CC)S(=O)(=O)c1ccc(NC2CCCc3ccccc32)nc1 (centres undefined)	PostGolgi ctrl 48
O=C(OCc1cccs1)c1ccccc1NS(=O)(=O)c1ccc2c(c1)OCCO2	none
COc1ccc(NC(=O)CSc2nnc(-c3cccs3)n2C)cc1OC	none (no result: PLK1 PBD inh, HIV Rev-RRE inh, EphB4 antag, PLK1 inh)
COC(=O)C1=C(C)NC(=O)CC1c1cc2c(cc1Br)OCO2 (centres undefined)	none (no result: PLK1 PBD inh, HIV Rev-RRE inh, EphB4 antag, PLK1 inh)
CCn1c(C)c(C(C)=O)c(N2CCN(c3ccccc3)CC2)nc1=S	HIV Rev-RRE inh 42.3
CCOC(=O)c1c(N2C(=O)Nc3cc(Cl)c(Cl)cc3N2O)sc2c1CCCCC2	none
COc1ccc(C2c3c(-c4cc(Cl)c(C)cc4O)n[nH]c3C(=O)N2Cc2cccnc2)cc1OC (centres undefined)	none
CN(C(=O)CSc1nc(-c2ccccc2)cn1N)C(c1ccccc1)c1ccccc1	PostGolgi ctrl 47.5
CCOc1ccc(CCNC(=O)C2CCC(=O)N2C2CCCCC2)cc1OCC (centres undefined)	PostGolgi ctrl 36
